According to paper PMC5405180 (EBioMedicine, 2017):
Each block holds one compound with its values, some of them ahead of it. Where a SMILES comes first, the peptide text is derived from it. The star is where a group is joined. Cbz = O=C(OCc1ccccc1)*

Tests used:
[1] = system: NFAT5; experiment: NFAT5-dependent GFP reporter assay; assay type: cell-based, murine; settings: for IC50: Mus musculus, RAW264.7, read-out: IC50, NFAT5-dependent reporter activity
Procedure, shortened: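 Cells were stimulated with LPS (1 μg/ml) for 20 h alongside graded test compound or BBR. GFP was read by flow cytometry and expressed as % ΔMFI = (treated MFI − untreated MFI) × 100 / untreated MFI.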

[2] = system: murine peritoneal macrophages; experiment: LPS-stimulated murine peritoneal macrophages; assay type: cell-based; settings: 0.8 μM
[3] = system: murine splenocytes; experiment: LPS-stimulated murine splenocytes; assay type: cell-based; settings: total splenocytes of mice, LPS 1 μg/ml 24 h, 0.8 μM
[4] = system: p38 MAPK; experiment: p38 MAPK activity; assay type: cell-based; settings: RAW 264.7, LPS 1 µg/ml, KRN2 0.8 µM
[5] = system: CREB; experiment: CREB promoter reporter assay; assay type: cell-based; settings: 1 µM test compound
[6] = system: NFAT5; experiment: High salt-induced NFAT5 and tonicity-inducible gene expression in RAW 264.7; assay type: cell-based, murine; settings: for high salt-induced increase in NFAT5 mRNA and protein: RAW 264.7, NaCl 45 mM 12 h, KRN2 1 μM, SB203580 5 μM
[7] = system: NFAT5 promoter; experiment: Nfat5 promoter GFP reporter assay; assay type: cell-based, murine; settings: RAW 264.7, 1 μM
Procedure, shortened: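 RAW 264.7 cells carried a GFP reporter containing two NF-κB binding sites from upstream of the Nfat5 gene. Cells were preincubated with test compound (1 μM) for 1 h, then stimulated for 20 h with either LPS (1 μg/ml) or NaCl (45 mM). GFP was measured by flow cytometry as % ΔMFI relative to untreated cells. Three independent experiments.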

[8] = system: adjuvant-induced arthritis (AIA) in mice; experiment: Adjuvant-induced arthritis; assay type: in vivo
Procedure, shortened: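 AIA induced in 8-week-old C57BL/6 mice with 2 mg CFA given intradermally. Test compound was given at 3 mg/kg i.p. daily for 2 weeks, with PBS as vehicle. Ankle and footpad thickness were tracked over the 2 weeks (6 mice/group, mean ± SD). Joints were fixed in […] for 1 day and decalcified in 5% formic acid for 2 weeks. Sections were blocked with 10% goat serum, then stained overnight at 4 °C with anti-F4/80 (1/50), biotinylated anti-rabbit IgG, streptavidin-peroxidase and DAB.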

[9] = system: NF-κB p65; experiment: p65 phosphorylation/translocation and IκB degradation; assay type: cell-based, murine; settings: RAW 264.7, LPS 1 µg/ml
Procedure, shortened: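 RAW 264.7 cells were incubated in cytoplasmic lysis buffer for 15 min on ice and centrifuged; the supernatant was taken as the cytosolic fraction. The pellet was taken up in nuclear lysis buffer and spun for 20 min at 12,000 rpm. Fractions were run on SDS-PAGE, transferred to nitrocellulose and probed for p65, with NMP p84 and α-tubulin as fraction markers, using ECL detection. Whole-cell lysates were prepared in RIPA buffer for 15 min at 4 °C and protein measured by Bradford assay.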

[10] = system: RAW 264.7 macrophages; experiment: Pro-inflammatory NFAT5 target gene expression in LPS-stimulated RAW 264.7; assay type: cell-based, murine
[11] = target: NF-κB p65 binding to the Nfat5 promoter (Mus musculus, UniProt Q04207); experiment: ChIP assay; assay type: cell-based, murine; settings: RAW 264.7, 1 μM, LPS 1 μg/ml 12 h
Procedure, shortened: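 RAW 264.7 cells were pretreated with test compound (1 μM) for 1 h, then given LPS (1 μg/ml) for 12 h. Cells were fixed in 1% formaldehyde for 10 min at 37 °C, nuclei isolated and chromatin sonicated, with an input aliquot kept. Immunoprecipitation used anti-p65. DNA was extracted with phenol/chloroform, ethanol-precipitated and PCR-amplified with Nfat5 promoter primers; Nfat5 exon primers served as negative control. Three independent experiments.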

[12] = Pharmacokinetic profile in rats; assay type: in vivo; settings: rat
Procedure, shortened: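 Rats were dosed intravenously or orally and plasma concentration–time profiles were obtained. Half-life came from the oral profile. Oral bioavailability (F%) was calculated from oral versus intravenous exposure.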

[13] = system: ELK; experiment: ELK promoter reporter assay; assay type: cell-based; settings: 1 µM test compound
[14] = system: NFAT5; experiment: LPS-induced NFAT5 expression and nuclear translocation; assay type: cell-based, murine
[15] = system: mice with collagen-induced arthritis (CIA); experiment: Collagen-induced arthritis; assay type: in vivo
[16] = target: NF-κB p65 binding to Nfat5 promoter 1 (Homo sapiens, UniProt Q04206); experiment: Electrophoretic mobility shift assay; settings: recombinant p65 400 ng; KRN2 5, 20, 50 μM; MG132 20 μM
[17] = system: RAW 264.7 cells; experiment: NO production; assay type: cell-based, murine; settings: RAW 264.7, LPS 1 μg/ml 24 h, Griess assay
Procedure, shortened: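 RAW 264.7 macrophages were kept in RPMI 1640 with 10% FBS. Cells were preincubated for 1 h with graded test compound, then stimulated with LPS (1 μg/ml) for 24 h. Supernatant was mixed with an equal volume of Griess reagent for 15 min at room temperature to give nitrite. Three independent experiments, each in triplicate, mean ± SD.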

[18] = system: ROS; experiment: ROS production by flow cytometry; assay type: cell-based, murine; settings: RAW 264.7, LPS 1 µg/ml, KRN2 0.8 µM
[19] = system: NFAT1; experiment: NFAT promoter reporter assay; assay type: cell-based, human; settings: HEK293 cells stimulated with PMA, 1 μM
[20] = system: murine peritoneal macrophages; experiment: High salt-stimulated murine peritoneal macrophages; assay type: cell-based; settings: NaCl 45 mM 6 h, 0.8 μM
[21] = system: splenocytes of CIA mice; experiment: LPS-stimulated splenocytes from treated CIA mice; assay type: in vivo; settings: splenocytes of CIA mice treated orally, LPS 1 μg/ml 24 h
Procedure, shortened: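 CIA was induced in mice by CII/CFA immunization with a CII/IFA boost. Mice received oral test compound at 15 or 60 mg/kg on alternate days, or vehicle. Splenocytes from these mice were cultured with LPS (1 μg/ml) for 24 h.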

[22] = 3 mg/kg peritoneally, versus vehicle

NF-κB p65 binding to Nfat5 promoter 1, sequence (Q04206 whole entry): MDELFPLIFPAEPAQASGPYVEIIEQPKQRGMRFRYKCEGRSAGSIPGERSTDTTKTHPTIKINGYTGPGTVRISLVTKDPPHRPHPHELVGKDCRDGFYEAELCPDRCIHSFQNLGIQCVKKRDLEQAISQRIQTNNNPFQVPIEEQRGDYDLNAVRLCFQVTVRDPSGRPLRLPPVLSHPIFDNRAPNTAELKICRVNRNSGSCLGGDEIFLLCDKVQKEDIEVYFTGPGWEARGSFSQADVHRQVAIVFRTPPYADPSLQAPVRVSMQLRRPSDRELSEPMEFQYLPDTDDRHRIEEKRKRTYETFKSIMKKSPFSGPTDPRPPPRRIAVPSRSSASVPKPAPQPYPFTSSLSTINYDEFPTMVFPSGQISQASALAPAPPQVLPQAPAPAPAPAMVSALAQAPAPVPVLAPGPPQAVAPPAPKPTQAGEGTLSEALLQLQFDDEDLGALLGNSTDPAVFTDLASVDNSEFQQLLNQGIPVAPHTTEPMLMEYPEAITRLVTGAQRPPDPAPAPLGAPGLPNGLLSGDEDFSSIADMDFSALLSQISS
NF-κB p65 binding to the Nfat5 promoter, sequence (Q04207 whole entry): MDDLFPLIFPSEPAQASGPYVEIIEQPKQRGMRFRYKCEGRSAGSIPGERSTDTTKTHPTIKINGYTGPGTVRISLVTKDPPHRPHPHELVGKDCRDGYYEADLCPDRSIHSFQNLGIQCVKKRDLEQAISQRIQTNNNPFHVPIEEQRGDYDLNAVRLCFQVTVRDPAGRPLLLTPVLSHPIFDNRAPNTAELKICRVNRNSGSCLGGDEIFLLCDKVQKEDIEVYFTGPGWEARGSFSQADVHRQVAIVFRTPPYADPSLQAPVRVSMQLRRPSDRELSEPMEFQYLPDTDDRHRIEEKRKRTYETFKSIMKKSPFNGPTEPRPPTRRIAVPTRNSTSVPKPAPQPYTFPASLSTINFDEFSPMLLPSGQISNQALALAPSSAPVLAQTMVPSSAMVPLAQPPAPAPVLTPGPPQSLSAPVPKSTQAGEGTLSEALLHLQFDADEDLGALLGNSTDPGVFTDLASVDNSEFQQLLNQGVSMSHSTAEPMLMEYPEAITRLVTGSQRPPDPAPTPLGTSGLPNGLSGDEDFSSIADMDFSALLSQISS

Structure (SMILES): CC(C)C[C@@H](C=O)NC(=O)[C@H](CC(C)C)NC(=O)[C@H](CC(C)C)NC(=O)OCc1ccccc1 [MG132, reference compound] (Cbz-Leu-Leu-Leu-aldehyde)
- NF-κB p65 binding to Nfat5 promoter 1 [16]: did not affect it

Structure (SMILES): C[S+]([O-])c1ccc(-c2nc(-c3ccncc3)c(-c3ccc(F)cc3)[nH]2)cc1 (stereo not drawn) [SB253580, reference compound]
- high salt-induced increase in NFAT5 mRNA and protein [6]: completely blocked

Now from value to compound, other results behind:

- IC50 [1]: 4000 nM
Structure (SMILES): COc1ccc2cc3[n+](cc2c1OC)CCc1cc2c(cc1-3)OCO2 [Berberine, reference compound]

- IC50 [1]: 100 nM
- CREB-dependent reporter (luciferase) activity [5]: not suppressed
- recruitment of NF-κB p65 to the Nfat5 promoter region [11]: nearly completely eliminated
- plasma level after oral administration ([12]; oral administration): not detectable
- ELK-dependent reporter (luciferase) activity [13]: not suppressed
- NF-κB p65 binding to Nfat5 promoter 1 [16]: dose-dependently inhibited
Structure (SMILES): COc1ccc2c(Cc3ccccc3F)c3[n+](cc2c1OC)CCc1cc2c(cc1-3)OCO2.[Br-] [KRN2, 13-(2-Fluorobenzyl)-9,10-dimethoxy-5,6-dihydro-[1,3]dioxolo[4,5-g]isoquinolino[3,2-a]isoquinolin-7-ium bromide]
- LPS-stimulated increase in NFAT5 protein and mRNA [2]: mitigated
- expression levels of Il6 and Tnf ([2]; LPS): decreased
- anti-NFAT5 activity relative to BBR ([1]; ratio of IC50 values, KRN2 versus BBR): 40 times
- iNOS, IL-6, and TNF-α expressions [3]: decreases
- p38 MAPK activity [4]: neither ROS nor p38 MAPK activity was affected
- high salt-induced increase in NFAT5 mRNA and protein [6]: did not repress
- mRNA expression levels of Ar and Bgt ([6]; RAW 264.7 stimulated with high salt (NaCl 45 mM 12 h), 0.8 μM): had no effect
- LPS-induced NFAT5 promoter activity ([7]; LPS 1 μg/ml 20 h): specifically repressed
- high salt-induced NFAT5 promoter activity ([7]; NaCl 45 mM 20 h): failed to reduce
- number of anti-F4/80+ cells infiltrated in joints ([8]; 3 mg/kg peritoneally): declined
- paw swelling (ankle and footpad diameter) ([8]; 3 mg/kg peritoneally every day for 2 weeks, versus vehicle): significantly lower
- inflammatory cell infiltration, synovial hyperplasia, and joint destruction (H&E) [8, 22]: lesser degrees
- degradation of IκB [9]: nor blocked
- phosphorylation and translocation of p65 [9]: neither influenced
- mRNA and protein expression levels of IL-6, TNF-α, and GM-CSF ([10]; RAW 264.7, 0.8 μM, LPS 1 μg/ml): significantly decreased
- expression level of iNOS ([10]; RAW 264.7, LPS 1 μg/ml 24 h, western blot): dose-dependently lowered
- LPS-induced NFAT5 mRNA and protein expression ([14]; RAW 264.7, 0.8 μM, LPS 1 μg/ml): nearly completely blocked
- translocation of NFAT5 into the nucleus ([14]; RAW 264.7, 0.8 μM, LPS 1 μg/ml 12 h): inhibited
- LPS-stimulated increase in NFAT5 protein expression ([14]; RAW 264.7 macrophages, 0.5 μM, western blot): significantly suppressed
- arthritis severity ([15]; 3 mg/kg peritoneally every day for 3 weeks from day 21): significantly decreased
- serum levels of anti-type II collagen antibody, IL-6, and TNF-α ([15]; 3 mg/kg peritoneally, day 40): significantly decreased
- inflammatory cell infiltration, synovial hyperplasia, and joint destruction [15, 22]: limited degree
- number of anti-F4/80+ macrophages in joints [15, 22]: significantly lower
- CIA development ([15]; oral 3 mg/kg every other day for 3 weeks from day 21 (data not shown)): failed to suppress
- NO production [17]: dose-dependently lowered
- ROS [18]: neither ROS nor p38 MAPK activity was affected
- NFAT1-dependent reporter activity [19]: only slightly inhibited
- high salt-induced increase in Nfat5 mRNA expression [20]: neither mitigated

- IC50 [1]: 750 nM
- half-life ([12]; plasma, po): > 8 h
Structure (SMILES): COc1ccc2c(Cc3ccccc3F)c3n(c(=O)c2c1OC)CCc1cc2c(cc1-3)OCO2 [KRN5, 13-(2-Fluorobenzyl)-9,10-dimethoxy-5,6-dihydro-8H-[1,3]dioxolo[4,5-g]isoquinolino[3,2-a]isoquinolin-8-one]
- expressions of NFAT5, IL-6, MCP-1, and GM-CSF ([10]; RAW 264.7, 1 μM, LPS 1 μg/ml 24 h): inhibited
- efficacy in suppressing arthritis compared to methotrexate ([15]; oral 60 mg/kg, methotrexate 5 mg/kg orally twice a week): more potent
- arthritis severity ([15]; oral 15 and 60 mg/kg every other day for 3 weeks from day 21): dose-dependently mitigated
- serum anti-type II collagen IgG ([15]; oral, day 44): significantly decreased
- side effects ([15]; oral, throughout the experiments (data not shown)): no side effects were noted
- NFAT5 expression in spleen cells stimulated by LPS [21]: reduced
